Results reported in ChEMBL document CHEMBL4316599, “Synthesis, in vitro and in vivo biological evaluation of substituted 3-(5-imidazo[2,1-b]thiazolylmethylene)-2-indolinones as new potent anticancer agents” (Eur J Med Chem, 2019).
The source made the active and inactive calls. The calls are words filed in the database; no cut-off is given here.

Key:
[1] = test system: A549; experiment: Cell cycle arrest in human A549 cells assessed as accumulation of cells at G2/M phase after 24 hrs by propidium iodide staining-based flow cytometric analysis; format: functional
Summary of the method: (§1)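 Cells exposed to a range of concentrations for 24 h (HeLa at 5×10^5 cells), then fixed in ice-cold 70% ethanol. Lysis buffer with RNase A and 0.1% Triton X-100 was applied before PI staining. DNA content was read by flow cytometry and G1/S/G2/M fractions taken from DNA histograms. Mean ± SEM of two independent experiments.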

[2] = target: Tubulin (Bos taurus, UniProt Q6B856+Q862L2+Q862F3); experiment: Inhibition of bovine brain tubulin polymerization after 20 mins by spectrophotometric analysis
Summary of the method: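 Bovine brain tubulin (10 μM) in glutamate buffer preincubated with varying compound levels at 30 °C, then chilled to 0 °C. GTP added to 0.4 mM final, then warmed to 30 °C. Assembly followed by turbidity at 350 nm. IC50 is the concentration halving the extent of assembly after 20 min.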

[3] = test system: HeLa; experiment: Cell cycle arrest in human HeLa cells assessed as reduction in accumulation of cells at S phase up to 1000 nM after 24 hrs by propidium iodide staining-based flow cytometric analysis; format: functional; summary of the method: as §1
[4] = test system: Ovarian carcinoma cell; experiment: Cytotoxicity against human ovarian cancer cells after 48 hrs by SRB assay; format: functional
Summary of the method: (§2)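 NCI-60 screen: single-dose pass at 10^-5 M, then a five-concentration assay from 10^-9 to 10^-4 M (highest 100 μM). Exposure was 48 h under standard NCI protocols. GI50, TGI and LC50 were derived per cell line and averaged by subpanel. Repeated tests are the mean of two experiments.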

[5] = test system: A549; experiment: Cell cycle arrest in human A549 cells assessed as reduction in accumulation of cells at S phase up to 600 nM after 24 hrs by propidium iodide staining-based flow cytometric analysis; format: functional; summary of the method: as §1
[6] = Cytotoxicity against human PBL after 72 hrs by MTT assay; format: cell-based; conditions: peripheral blood lymphocytes (PBL)
Summary of the method: (§3)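 Lymphocytes from healthy donors were isolated on a Lymphoprep gradient and held overnight in RPMI-1640 with 10% FBS. Non-adherent cells were set at 5×10^5 cells/mL, either resting or stimulated with 2.5 μg/mL PHA. Cells were exposed to a range of compound concentrations for 72 h and viability read by MTT. GI50 is the mean ± SEM of three separate experiments.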

[7] = test system: CNS carcinoma cell; experiment: Cytotoxicity against human CNS cancer cells after 48 hrs by SRB assay; format: functional; summary of the method: as §2
[8] = test system: K562; experiment: Cell cycle arrest in human K562 cells assessed as mitotic index at IC50 by Giemsa staining-based assay (reference value: 3%); format: functional
[9] = test system: HeLa; experiment: Induction of apoptosis in human HeLa cells at 250 nM after 24 to 48 hrs by Annexin V-FITC/propidium iodide staining-based flow cytometric analysis; format: functional, cell-based
Summary of the method: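 HeLa cells exposed 24 or 48 h to 250, 500 or 1000 nM; annexin-V-FITC plus PI double staining for surface phosphatidylserine and DNA, measured by flow cytometry. Mean ± SEM of three independent experiments.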

[10] = test system: HeLa; experiment: Induction of apoptosis in human HeLa cells assessed as decrease in Bcl-2 levels at 50 to 250 nM after 24 hrs by Western blot analysis; format: functional, cell-based
Summary of the method: (§4)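 HeLa cells treated 24 h, washed in ice-cold PBS and lysed on ice 30 min. Lysates were spun at 15000 x g, 4 °C. 10 µg protein run on SDS-PAGE and blotted to PVDF. Blots were blocked in 5% BSA overnight at 4 °C and probed 2 h at room temperature. Detection by HRP-secondary and ECL, with bands normalized to β-actin as fold of untreated. Three independent experiments, one-way ANOVA/Dunnett.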

[11] = test system: HeLa; experiment: Cell cycle arrest in human HeLa cells assessed as decrease in cdc2 phosphorylation at 50 to 250 nM after 24 hrs by Western blot analysis; format: functional, cell-based; summary of the method: as §4
[12] = test system: Renal cancer cell line; experiment: Cytotoxicity against human renal cancer cells after 48 hrs by SRB assay; format: functional; summary of the method: as §2
[13] = test system: HeLa; experiment: Induction of apoptosis in human HeLa cells assessed as increase in caspase-9 activity at 50 to 250 nM after 24 hrs by Western blot analysis; format: functional, cell-based; summary of the method: as §4
[14] = test system: HT-29; experiment: Cell cycle arrest in human HT-29 cells assessed as accumulation of cells at G2/M phase at 50 nM after 24 hrs by propidium iodide staining-based flow cytometric analysis relative to control; format: functional; summary of the method: as §1
[15] = Cytotoxicity against human PHA-stimulated PBL after 72 hrs by MTT assay; format: cell-based; conditions: PHA-stimulated peripheral blood lymphocytes (PBL); summary of the method: as §3
[16] = test system: HT-29; experiment: Cell cycle arrest in human HT-29 cells assessed as reduction in accumulation of cells at G1 phase up to 1000 nM after 24 hrs by propidium iodide staining-based flow cytometric analysis; format: functional; summary of the method: as §1
[17] = test system: B16-BL6; experiment: Antitumor activity mouse B16-BL6 cells implanted in C57BL/6 mouse assessed tumor growth inhibition at 7.5 mg/kg, ip dosed every other day for 18 days relative to control; format: functional; conditions: 432 h, read-out: TGI
Summary of the method: (§5)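 Syngeneic allograft: C57BL/6 mice, six weeks old, given 2.5×10^5 BL6-B16 or E0771 cells subcutaneously in the dorsolateral flank in PBS. Dosing began at about 100 mm³. Test compound or reference was given intraperitoneally every other day in 50 μL DMSO, with DMSO vehicle controls. Tumor volume was compared with the vehicle group, 5 animals per group, mean ± SEM, by 2-way ANOVA with Bonferroni correction.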

[18] = test system: E0771; experiment: Antitumor activity mouse E0771 cells implanted in C57BL/6 mouse assessed tumor growth inhibition at 15 mg/kg, ip dosed every other day for 20 days relative to control; format: functional; conditions: 480 h, read-out: TGI; summary of the method: as §5
[19] = test system: HeLa; experiment: Induction of ROS generation in human HeLa cells at 250 nM after 12 to 24 hrs by H2-DCFDA staining-based assay; format: functional, cell-based
Summary of the method: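 HeLa cells treated 6, 12, 24 or 48 h, then loaded with H2-DCFDA and analysed by flow cytometry for ROS. Mean ± SEM of three independent experiments, compared against control.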

[20] = test system: HeLa; experiment: Induction of apoptosis in human HeLa cells assessed as increase in cleaved PARP levels at 50 nM after 24 hrs by Western blot analysis; format: functional, cell-based; summary of the method: as §4
[21] = test system: HeLa; experiment: Induction of apoptosis in human HeLa cells assessed as decrease in Mcl-1 levels at 50 to 250 nM after 24 hrs by Western blot analysis; format: functional, cell-based; summary of the method: as §4
[22] = test system: HeLa; experiment: Cell cycle arrest in human HeLa cells assessed as decrease in p-cdc25c expression at 50 to 250 nM after 24 hrs by Western blot analysis; format: functional, cell-based; summary of the method: as §4
[23] = test system: HeLa; experiment: Induction of apoptosis in human HeLa cells assessed as increase in caspase-3 activity at 50 to 250 nM after 24 hrs by Western blot analysis; format: functional, cell-based; summary of the method: as §4
[24] = test system: A549; experiment: Cell cycle arrest in human A549 cells assessed as reduction in accumulation of cells at G1 phase up to 600 nM after 24 hrs by propidium iodide staining-based flow cytometric analysis; format: functional; summary of the method: as §1
[25] = test system: HeLa; experiment: Cell cycle arrest in human HeLa cells assessed as reduction in accumulation of cells at G1 phase up to 1000 nM after 24 hrs by propidium iodide staining-based flow cytometric analysis; format: functional; summary of the method: as §1

SMILES: O=C1Nc2c(ccc3ccccc23)C1=Cc1c(-c2ccncc2)nc2sccn12
- Activity [1]: Dose-dependent effect
- IC50 [2]: 14 µM
- Activity [3]: Active
- GI50 [4]: 0.05 µM
- LC50 (50% lethal concentration) [4]: 80 µM
- TGI [4]: 73.8 µM
- Activity [5]: Active
- GI50 at 72 h [6]: 4.5 µM
- GI50 [7]: 0.04 µM
- TGI [7]: 79.8 µM
- CC50 ([7]; read-out: LC50 (the source's name)): 94.3 µM
- Activity [8]: 12%
- Activity [9]: Active
- Activity [10]: Active
- Activity [11]: Active
- GI50 [12]: 11.8 µM
- TGI [12]: 70.1 µM
- Activity [13]: Active
- Activity [14]: >80%
- GI50 at 72 h [15]: 5.5 µM
- Activity [16]: Active
- inhibition in vivo at 7.5 mg/kg [17]: 18%
- inhibition in vivo at 15 mg/kg [18]: 56.8%
- Activity [19]: Active
- Activity [20]: Active
- Activity [21]: Active
- Activity [22]: Active
- Activity [23]: Active
- Activity [24]: Active
- Activity [25]: Active
